Source: ChEMBL document CHEMBL1629659, “Bronchopulmonary disposition of micafungin in healthy adult volunteers” (Antimicrob Agents Chemother, 2009)
Numbered stars: 1 amine (or outer) side, 2 acyl side, 3 side chain; on linkers, the order of the positions; unused ones are H or OH. Bridge positions count the residues as written; N and C are the ends. Square brackets hold non-standard residues; d marks the D form. Peptide text beside a SMILES is read from it. * marks the point of attachment. hTyr(3S-OH,4S-OH,3'-OSO3H) = N[C@H](C(=O)O)[C@H](O)[C@@H](O)c1ccc(O)c(OS(=O)(=O)O)c1; Orn(4R-OH,5R-OH) = O=C([C@H](C[C@@H](O)[C@@H](O)N[*:3])N[*:1])[*:2]; Pro(3S-OH,4S-Me) = C[C@H]1CN[C@H](C(=O)O)[C@H]1O; X1 = CCCCCOc1ccc(-c2cc(-c3ccc(C(=O)*)cc3)no2)cc1; Gln(3R-OH) = NC(=O)C[C@@H](O)[C@H](N)C(=O)O; Hyp = O=C(O)[C@@H]1C[C@@H](O)CN1

Columns and labels:
[1] = Drug concentration in Alveolar macrophage cells of healthy human at 150 mg, iv […] measured after 4 hrs of third postdose by urea dilution method; assay type: ADME, organism-based; conditions: read-out: Drug uptake
Procedure, shortened: (§1)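 The first aspirate was discarded and the rest pooled. Cells were pelleted and lysed. Drug in BAL fluid and pellet was measured by HPLC. Urea in BAL and plasma was measured by colorimetric enzymatic assay. ELF and alveolar-cell levels were derived by urea dilution.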

[2] = Drug concentration in healthy human epithelial lining fluid at 150 mg, iv […] measured after 24 hrs of third postdose by urea dilution method; assay type: ADME, organism-based; conditions: read-out: Drug uptake; procedure, shortened: as §1
[3] = Drug concentration in healthy human epithelial lining fluid at 150 mg, iv QD measured after 4 hrs of third postdose by urea dilution method; conditions: read-out: Drug uptake
[4] = Plasma concentration in healthy human at 150 mg, iv […] measured after 24 hrs of third postdose; assay type: ADME, organism-based
Procedure, shortened: (§2)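 Healthy volunteers (n=15) were given 150 mg micafungin IV over 1 h every 24 h for three doses. Plasma was sampled before and after the third dose (0, 1, 4, 12, 24 h). Quantitation used modified, validated HPLC with a standard curve linear over 0.05–25.0 μg/ml. Interday CV was ≤11.3% and intraday CV <18%.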

Plasma [5] = assay: Plasma protein binding in healthy human; assay type: ADME, cell-free
[6] = Penetration ratio, ratio of AUC for alveolar macrophage cells of healthy human to AUC for human plasma; assay type: ADME, cell-based; conditions: read-out: Ratio AUC
Procedure, shortened: (§3)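 Penetration was expressed as composite AUC0-24 in ELF or alveolar cells (urea-dilution-corrected BAL data, trapezoidal rule) divided by plasma AUC0-24 (noncompartmental). Subjects received 150 mg IV daily for three doses.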

[7] = Ratio of Cmax to MEC for Aspergillus; assay type: functional
[8] = Cmax in healthy human plasma at 150 mg, iv […]; assay type: ADME, organism-based; set-up: dose 150 mg, route intravenous
Procedure, shortened: (§4)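 Fifteen healthy adults received micafungin 150 mg IV, infused over 1 h every 24 h, for three doses. Blood was drawn before the third dose, at end of infusion (1 h), and 4, 12 and 24 h after the third dose. Plasma levels were measured by validated HPLC (linear 0.05–25.0 μg/ml). Parameters came from noncompartmental analysis over the 24-h dosing interval.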

[9] = AUC ( 0 to 24 hrs) in healthy human epithelial lining fluid at 150 mg, iv […]; assay type: ADME, organism-based; set-up: dose 150 mg, time < 24 hr, route intravenous
Procedure, shortened: (§5)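 Steady-state ELF and alveolar-cell concentrations were derived by urea dilution from BAL, with one bronchoscopy per subject at 4, 12 or 24 h after the third 150 mg IV dose (five subjects per time). A composite AUC over 0–24 h was calculated across subjects by the trapezoidal rule.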

[10] = Drug concentration in Alveolar macrophage cells of healthy human at 150 mg, iv […] measured after 24 hrs of third postdose by urea dilution method; assay type: ADME, organism-based; conditions: read-out: Drug uptake; procedure, shortened: as §1
[11] = AUC ( 0 to 24 hrs) in Alveolar macrophage cells of healthy human at 150 mg, iv […]; assay type: ADME, organism-based; set-up: time < 24 hr, dose 150 mg, route intravenous; procedure, shortened: as §5
[12] = Half life in healthy human plasma at 150 mg, iv […]; assay type: ADME, organism-based; procedure, shortened: as §4
Plasma [13] = assay: Plasma concentration in healthy human at 150 mg, iv […] measured before third dose; assay type: ADME, organism-based; conditions: in vivo; procedure, shortened: as §2
[14] = Drug concentration in healthy human plasma at 150 mg, iv QD measured after 12 hrs of third postdose by high-pressure liquid chromatography method; conditions: read-out: Drug uptake
[15] = AUC ( 0 to 24 hrs) in healthy human plasma at 150 mg, […]; assay type: ADME, organism-based; set-up: dose 150 mg, time < 24 hr, route intravenous; conditions: iv; procedure, shortened: as §4
[16] = Drug concentration in healthy human plasma at 150 mg, iv QD measured after 24 hrs of third postdose by high-pressure liquid chromatography method; conditions: read-out: Drug uptake
[17] = Drug concentration in healthy human epithelial lining fluid at 150 mg, iv QD measured after 12 hrs of third postdose by urea dilution method; conditions: read-out: Drug uptake
Aspergillus fumigatus [18] = assay: Antimicrobial activity against non-germinated Aspergillus fumigatus conidia; assay type: functional; conditions: read-out: MEC
[19] = Clearance at steady state in healthy human plasma at 150 mg, iv […]; assay type: ADME, organism-based; procedure, shortened: as §4
[20] = Volume of distribution in healthy human plasma at 150 mg, iv […]; assay type: ADME, organism-based; procedure, shortened: as §4
Aspergillus fumigatus [21] = assay: Antimicrobial activity against germinated Aspergillus fumigatus conidia; assay type: functional; conditions: read-out: MEC
[22] = Penetration ratio, ratio of AUC for human epithelial lining fluid to AUC for human plasma; assay type: ADME; conditions: read-out: Ratio AUC; procedure, shortened: as §3
[23] = Drug concentration in Alveolar macrophage cells of healthy human at 150 mg, iv […] measured after 12 hrs of third postdose by urea dilution method; assay type: ADME, organism-based; conditions: read-out: Drug uptake; procedure, shortened: as §1
[24] = Drug concentration in healthy human plasma at 150 mg, iv QD measured after 4 hrs of third postdose by high-pressure liquid chromatography method; conditions: read-out: Drug uptake

CCCCCOc1ccc(-c2cc(-c3ccc(C(=O)N[C@H]4C[C@@H](O)[C@@H](O)NC(=O)[C@@H]5[C@@H](O)[C@@H](C)CN5C(=O)[C@H]([C@H](O)CC(N)=O)NC(=O)[C@H]([C@H](O)[C@@H](O)c5ccc(O)c(OS(=O)(=O)O)c5)NC(=O)[C@@H]5C[C@@H](O)CN5C(=O)[C@H]([C@@H](C)O)NC4=O)cc3)no2)cc1 [MICAFUNGIN] (X1-[Orn(4R-OH,5R-OH)]T[Hyp][hTyr(3S-OH,4S-OH,3'-OSO3H)][Gln(3R-OH)][Pro(3S-OH,4S-Me)]; lactam 1-C)
concentration at 4 h [1]: 10400 ng/mL
concentration at 24 h [2]: 430 ng/mL
concentration at 4 h [3]: 520 ng/mL
concentration at 24 h [4]: 4670 ng/mL
PPB (Plasma [5]): 99%
Kp [6]: 106
Ratio [7]: 10
Cmax [8]: 19100 ng/mL
AUC at 24 h [9]: 10.2 µg·h/mL
concentration at 24 h [10]: 14600 ng/mL
AUC at 24 h [11]: 234 µg·h/mL
half-life [12]: 14.7 h
Cp (Plasma [13]): 4280 ng/mL
concentration at 12 h [14]: 7400 ng/mL
AUC at 24 h [15]: 220 µg·h/mL
concentration at 24 h [16]: 4800 ng/mL
concentration at 12 h [17]: 440 ng/mL
minimal effective concentration (Aspergillus fumigatus [18]): 0.06 µg/mL
clearance [19]: 11.7 mL/min
Vd [20]: 15 L
minimal effective concentration (Aspergillus fumigatus [21]): 0.25 µg/mL
Kp [22]: 5
concentration at 12 h [23]: 8400 ng/mL
concentration at 4 h [24]: 14800 ng/mL
